The record followed here is ChEMBL document CHEMBL1128719, “The synthesis, structure-activity, and structure-side effect relationships of a series of 8-alkoxy- and 5-amino-8-alkoxyquinolone antibacterial agents” (J Med Chem, 1995).

Values after ≈ are worked out from the molar mass of the structure shown.

For data set [1], the species on record is Mus musculus. Description: (§1) Phototoxic skin reaction in depilated female CD-1 mice. The format is functional. A digest of the protocol: (§2)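 Female CD-1 mice, depilated, given a single oral or subcutaneous dose. UVA (320–400 nm) exposure for 3 h, starting 1 h post-dose. Initial doses were 30, 100 and 300 mg/kg. PTD50 (dose giving phototoxic skin reaction in 50% of mice) derived by probit method. First day of positive reaction and no-effect dose taken from raw data.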

In data set [2] the test system is Cutibacterium acnes. Description: In vitro antibacterial activity was tested for Propion acnes PA5-1. The format is functional. In a few lines: (§3)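 Microtitration (microdilution) MIC determination in μg/mL against a panel of Gram-positive, Gram-negative and anaerobic organisms. Values come from duplicate or triplicate experiments and are stated accurate to ±50%.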

The test system of data set [3] is Clostridioides difficile. The data set can be described thus: In vitro antibacterial activity was tested for Clostridium diff CD1-1. The format is functional.
The test system of data set [4] is Bacteroides fragilis. Description: In vitro antibacterial activity against Bacteroides fragilis BFA. The format is functional. A digest of the protocol: as §3
For data set [5], the system named is Clostridium perfringens. The data set can be described thus: In vitro antibacterial activity against Clostridium perfringens CP 3-1. The format is functional.
In data set [6] the test system is Peptoniphilus asaccharolyticus. Description: In vitro antibacterial activity was tested for Pepto asac PA 3-1. The format is functional. A digest of the protocol:
as §3

Data set [7] is filed under the species Mus musculus. Described as §1. The following applies: in vivo. The format is toxicity, organism-based. A digest of the protocol:
as §2

In data set [8] the test system is Escherichia coli. The data set can be described thus: In vitro antibacterial activity was tested for Escherichia coli H560. The format is functional. A digest of the protocol:
as §3

Data set [9] concerns Klebsiella pneumoniae. Description: In vitro antibacterial activity was tested for Klebsiella pneumoniae MGH-2. The format is functional. In a few lines:
as §3

Data set [10] concerns Providencia rettgeri. The data set can be described thus: In vitro antibacterial activity was tested for Providencia rettgeri H1771. The format is functional. In a few lines:
as §3

The subject of data set [11] is Staphylococcus aureus. The data set can be described thus: In vitro antibacterial activity was tested for Staphylococcus aureus UC-76. The format is functional. A digest of the protocol:
as §3

The subject of data set [12] is Streptococcus pyogenes. The data set can be described thus: In vitro antibacterial activity was tested for Streptococcus pyogenes C203. The format is functional. A digest of the protocol: as §3
In data set [13] the test system is Streptococcus pneumoniae. The data set can be described thus: In vitro antibacterial activity was tested for Streptococcus pneumoniae SV-1. The format is functional. In a few lines:
as §3

In data set [14] the test system is Enterobacter cloacae. Description: In vitro antibacterial activity was tested for Enterobacter cloacae HA2646. The format is functional.
Data set [15] deals with Escherichia coli. Description: In vitro antibacterial activity was tested for Escherichia coli Vogel. The format is functional. In a few lines:
as §3

Data set [16] concerns Enterococcus faecalis. The data set can be described thus: In vitro antibacterial activity was tested for Streptococcus faecalis MGH-2. The format is functional. In a few lines: as §3
In data set [17] the test system is Staphylococcus aureus. Description: In vitro antibacterial activity was tested for Staphylococcus aureus H228. The format is functional. A digest of the protocol:
as §3

The subject of data set [18] is Pseudomonas aeruginosa. The data set can be described thus: In vitro antibacterial activity was tested for Pseudomonas aeruginosa UI-18. The format is functional. In a few lines: as §3
Data set [19] concerns V79. The data set can be described thus: (§4) Clonogenic cytotoxicity against Chinese hamster V-79 cells. The format is functional, cell-based. The following applies: Cricetulus griseus.
For data set [20], the species on record is Mus musculus. The data set can be described thus: Phototoxic skin reaction in depilated female CD-1 mice. The format is functional. In a few lines: as §2
Data set [21] deals with V79. Described as §4. The format is functional, cell-based. Conditions: Cricetulus griseus. In a few lines: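 Chinese hamster V-79 cells grown overnight, then exposed to drug 3 h at 37 °C; drug medium replaced with fresh medium, cells incubated 5 days and scored for colony formation. IC50 (μg/mL) taken as concentration inhibiting colony formation by 50% versus control.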
The source holds these as a separate data set.

Turning to `C[C@@H]1CN(c2c(F)cc3c(=O)c(C(=O)O)cn(C4CC4)c3c2F)C[C@H](C)N1`, the No effect dose in [1] was determined as 30 mg. The minimal inhibitory concentration (MIC) in [2] amounted to 0.8 mg/L (≈ 2.12 µM); in data set [3], 3.1 mg/L (≈ 8.21 µM); in data set [4], 1.6 mg/L (≈ 4.24 µM); in data set [5], 0.2 mg/L (≈ 0.53 µM); in data set [6] it was 1.6 mg/L (≈ 4.24 µM). In data set [7], this compound displayed a PTD50 of 55 mg.
Regarding `COc1c(N2CCC(N)C2)c(F)cc2c(=O)c(C(=O)O)cn(C3CC3)c12` (stereo not given), the MIC in data set [8] came out at 0.013 mg/L (≈ 0.036 µM); in [9], 0.05 mg/L (≈ 0.138 µM); in data set [10] it was 0.1 mg/L (≈ 0.277 µM); in data set [11], 0.013 mg/L (≈ 0.036 µM); in data set [12], 0.025 mg/L (≈ 0.0692 µM); in [13] it was 0.025 mg/L (≈ 0.0692 µM). For the same compound, the MIC in [14] worked out at 0.025 mg/L (≈ 0.0692 µM); in data set [15], 0.025 mg/L (≈ 0.0692 µM); in data set [16], 0.05 mg/L (≈ 0.138 µM); in [2], 0.4 mg/L (≈ 1.11 µM); in [17] it was 0.05 mg/L (≈ 0.138 µM); in data set [3], 0.4 mg/L (≈ 1.11 µM). Also, the MIC was determined as 0.2 mg/L (≈ 0.553 µM) in data set [4], 0.1 mg/L (≈ 0.277 µM) in data set [5], 0.4 mg/L (≈ 1.11 µM) in data set [18] and 0.8 mg/L (≈ 2.21 µM) in data set [6]. The compound also gave a No effect dose in data set [1] of 100 mg. In data set [7], this compound had a PTD50 of more than 100 mg.
In data set [19], `CC1(CN)CCN(c2c(F)cc3c(=O)c(C(=O)O)cn(C4CC4)c3c2Cl)C1` (stereo not given) gave an IC50 of 8.6 mg/L (≈ 21.8 µM). Also, the MIC in data set [2] was 0.2 mg/L (≈ 0.508 µM); in data set [3], 0.2 mg/L (≈ 0.508 µM); in data set [4], 0.05 mg/L (≈ 0.127 µM); in [5], 0.05 mg/L (≈ 0.127 µM); in data set [6] it was 0.2 mg/L (≈ 0.508 µM). The No effect dose in data set [20] was less than 30 mg. For the same compound, the PTD50 in [7] is given as less than 30 mg.
Consider `Nc1c(F)c(N2CCC(N)C2)c(F)c2c1c(=O)c(C(=O)O)cn2C1CC1` (stereo not given), for which the MIC amounted to 0.003 mg/L (≈ 0.00823 µM) in data set [8]; 0.006 mg/L (≈ 0.0165 µM) in data set [9]; 0.025 mg/L (≈ 0.0686 µM) in data set [10]; 0.006 mg/L (≈ 0.0165 µM) in data set [11]; 0.025 mg/L (≈ 0.0686 µM) in data set [12]; 0.006 mg/L (≈ 0.0165 µM) in [13]. The MIC amounted to 0.006 mg/L (≈ 0.0165 µM) in data set [14]; 0.006 mg/L (≈ 0.0165 µM) in [15]; 0.025 mg/L (≈ 0.0686 µM) in data set [16]; 0.013 mg/L (≈ 0.0357 µM) in data set [17]; 0.05 mg/L (≈ 0.137 µM) in data set [18]. The compound also came in with a No effect dose in data set [1] of 30 mg. For the same compound, the PTD50 in data set [7] came to 52 mg.
In the case of `CCOc1c(N2CCC(C)(CN)C2)c(F)cc2c(=O)c(C(=O)O)cn(C3CC3)c12` (stereo not given), the MIC in data set [8] was 0.2 mg/L (≈ 0.496 µM); in [9] it was 0.4 mg/L (≈ 0.991 µM); in data set [10], 0.8 mg/L (≈ 1.98 µM); in data set [11] it was 0.013 mg/L (≈ 0.0322 µM); in data set [12] it was 0.1 mg/L (≈ 0.248 µM); in data set [13], 0.1 mg/L (≈ 0.248 µM). The MIC was found to be 0.2 mg/L (≈ 0.496 µM) in data set [14]; 0.2 mg/L (≈ 0.496 µM) in data set [15]; 0.1 mg/L (≈ 0.248 µM) in data set [16]; 3.1 mg/L (≈ 7.68 µM) in data set [2]; 0.05 mg/L (≈ 0.124 µM) in data set [17]; 3.1 mg/L (≈ 7.68 µM) in [3]. The MIC came out at 1.6 mg/L (≈ 3.97 µM) in [4], 0.8 mg/L (≈ 1.98 µM) in data set [5], 1.6 mg/L (≈ 3.97 µM) in data set [18] and 0.8 mg/L (≈ 1.98 µM) in data set [6]. This compound also had an IC50 in data set [19] of 140 mg/L (≈ 347 µM). In addition, the No effect dose in [20] came to 100 mg. The compound further showed a PTD50 in data set [7] of more than 100 mg.
`CC1(CN)CCN(c2c(F)cc3c(=O)c(C(=O)O)cn(C4CC4)c3c2F)C1` (stereo not given) displayed an IC50 in data set [19] of 7.7 mg/L (≈ 20.4 µM). In addition, the MIC stood at 0.4 mg/L (≈ 1.06 µM) in data set [2]; 1.6 mg/L (≈ 4.24 µM) in [3]; 0.4 mg/L (≈ 1.06 µM) in [4]; 0.1 mg/L (≈ 0.265 µM) in data set [5]; 0.4 mg/L (≈ 1.06 µM) in data set [6]. The No effect dose in data set [20] is on record as less than 30 mg. This compound also returned a PTD50 in data set [7] of less than 30 mg.
With `NCC1CCCN(c2c(F)cc3c(=O)c(C(=O)O)cn(C4CC4)c3c2Cl)C1` (stereo not given), the MIC in data set [8] amounted to 0.05 mg/L (≈ 0.127 µM); in [9], 0.2 mg/L (≈ 0.508 µM); in [10], 0.2 mg/L (≈ 0.508 µM); in data set [11], 0.003 mg/L (≈ 0.00762 µM); in [12], 0.003 mg/L (≈ 0.00762 µM); in data set [13], 0.003 mg/L (≈ 0.00762 µM). Further, the MIC is 0.2 mg/L (≈ 0.508 µM) in data set [14]; 0.1 mg/L (≈ 0.254 µM) in data set [15]; 0.05 mg/L (≈ 0.127 µM) in [16]; 0.025 mg/L (≈ 0.0635 µM) in data set [17]; 1.6 mg/L (≈ 4.06 µM) in [18]. In data set [21], the IC50 came to 17 mg/L (≈ 43.2 µM).
